Reference: ChEMBL document CHEMBL2163205 (J Med Chem, 2012)
Converted amounts (≈) assume the structure as drawn.

What was measured:
[1] = Lipophilicity, log D of the compound at pH 7.4; details: buffer
[2] = Intrinsic clearance in rat liver microsomes assessed as metabolic turnover
Cathepsin B = Cathepsin B (Homo sapiens, UniProt P07858); assay: Inhibition of human recombinant CatB assessed as suppression of enzyme-mediated Z-Arg-Arg-AMC cleavage by QFRET assay
Method in brief: (§1)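 Recombinant human Cat B at 0.5 nM final was preincubated with compound for 30 min at room temperature. Z-Arg-Arg-AMC (100 μM final) was added in potassium phosphate buffer, pH 6.4, incubated 1 h, then stopped with acetic acid. Fluorescence read at ex 360/em 425 nm with background correction; IC50 by nonlinear regression.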

Cathepsin S = Cathepsin S (Homo sapiens, UniProt P25774); assay: Inhibition of human recombinant CatS assessed as suppression of enzyme-mediated Z-Val-Val-Arg-AMC cleavage by QFRET assay
Sequence of Cathepsin S (P25774 whole entry): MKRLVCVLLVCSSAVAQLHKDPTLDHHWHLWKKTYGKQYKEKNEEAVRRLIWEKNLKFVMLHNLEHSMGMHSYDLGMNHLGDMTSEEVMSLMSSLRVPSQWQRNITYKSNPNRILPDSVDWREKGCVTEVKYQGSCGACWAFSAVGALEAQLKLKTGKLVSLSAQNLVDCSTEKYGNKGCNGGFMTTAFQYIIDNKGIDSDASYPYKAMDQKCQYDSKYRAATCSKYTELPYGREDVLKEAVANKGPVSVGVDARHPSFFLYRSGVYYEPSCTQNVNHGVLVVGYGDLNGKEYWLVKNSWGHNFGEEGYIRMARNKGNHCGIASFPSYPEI
Method in brief: as §1, with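 “S” for “B”, “Z-Val-Val-Arg-AMC” for “Z-Arg-Arg-AMC”, “AMC fluorescence” for “Fluorescence”, “nm;” for “nm with background correction;”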

Cathepsin K = biological target: T1, Cathepsin K (Homo sapiens, UniProt P43235); assay: Inhibition of human recombinant CatK assessed as suppression of enzyme-mediated Z-Phe-Arg-AMC cleavage incubated for 1 hrs by QFRET assay
T1 sequence (P43235 whole entry): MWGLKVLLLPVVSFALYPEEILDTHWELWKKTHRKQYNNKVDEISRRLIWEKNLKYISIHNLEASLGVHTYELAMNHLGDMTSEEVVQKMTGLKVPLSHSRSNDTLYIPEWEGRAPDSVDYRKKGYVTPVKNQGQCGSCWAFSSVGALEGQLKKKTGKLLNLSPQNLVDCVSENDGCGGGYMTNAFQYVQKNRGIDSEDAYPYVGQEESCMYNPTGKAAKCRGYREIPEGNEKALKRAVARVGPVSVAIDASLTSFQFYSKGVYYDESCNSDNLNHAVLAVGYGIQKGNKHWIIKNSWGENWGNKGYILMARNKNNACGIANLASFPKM

Procathepsin L = Procathepsin L (Homo sapiens, UniProt P07711); assay: Inhibition of human recombinant CatL assessed as suppression of enzyme-mediated Z-Phe-Arg-AMC cleavage by QFRET assay
Sequence of Procathepsin L (P07711 whole entry): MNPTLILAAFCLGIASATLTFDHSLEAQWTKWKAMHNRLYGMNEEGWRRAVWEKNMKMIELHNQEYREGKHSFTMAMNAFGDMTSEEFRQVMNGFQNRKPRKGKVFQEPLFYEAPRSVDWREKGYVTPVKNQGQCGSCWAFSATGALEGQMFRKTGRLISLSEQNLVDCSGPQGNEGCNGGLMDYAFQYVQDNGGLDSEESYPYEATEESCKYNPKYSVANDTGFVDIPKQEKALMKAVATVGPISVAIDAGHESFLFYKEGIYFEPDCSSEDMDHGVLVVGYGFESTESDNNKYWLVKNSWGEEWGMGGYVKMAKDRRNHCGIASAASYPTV
Method in brief: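 Recombinant human Cat L at 0.1 nM final was preincubated with compound for 30 min, then Z-Phe-Arg-AMC (10 μM final) was added. QFRET cleavage was run 1 h at room temperature and stopped with acetic acid. Fluorescence read at ex 360/em 425 nm; IC50 by variable-slope nonlinear regression.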

[3] = Aqueous solubility of the compound at pH 7.4; details: buffer
[4] = Intrinsic clearance in human liver microsomes assessed as metabolic turnover
[5] = Intrinsic clearance in rat hepatocytes assessed as metabolic turnover measured per 10^6 cells; type: ADME, cell-based, Hepatocyte
Method in brief: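 Intrinsic clearance from in vitro hepatocyte incubation, expressed in μL/min/10⁶ cells. Each value is the mean of at least n = 2 experiments.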

| logD [1] | microsomal CLint [2] [µL/min/mg] | IC50 (Cathepsin B) [nM] | IC50 (Cathepsin S) [nM] | IC50 (Cathepsin K) [nM] | IC50 (Procathepsin L; read-out: IC50) [nM] | solubility [3] [µM] | microsomal CLint [4] [µL/min/mg] | IC50 (Procathepsin L) | hepatocyte CLint [5] [µL/min/1e6 cells] | Compound |
| --- | --- | --- | --- | --- | --- | --- | --- | --- | --- | --- |
| 4.2 | 82 | > 2900 | > 4000 |  |  | 74 (≈ 33.9 µg/mL) | 33 | Not Active |  | N#CC1(NC(=O)[C@@H]2CCCC[C@H]2C(=O)N2CCc3[nH]c4ccc(C(F)(F)F)cc4c3C2)CC1 |
|  | 303 | > 2900 | > 4000 | 4 |  |  | 79 | Not Active |  | CSc1cccc2c3c([nH]c12)CCN(C(=O)[C@@H]1CCCC[C@H]1C(=O)NC1(C#N)CC1)C3 |
| 4.1 |  | > 2900 | > 4000 | 50 |  | 84 (≈ 36.3 µg/mL) |  | Not Active |  | CC(C)c1ccc2[nH]c3c(c2c1)CN(C(=O)[C@@H]1CCCC[C@H]1C(=O)NC1(C#N)CC1)CC3 |
| 3 | 179 | > 2900 | > 4000 | 3 |  | 510 (≈ 206 µg/mL) | 25 | Not Active |  | Cc1cccc2c3c([nH]c12)CCN(C(=O)[C@@H]1CCCC[C@H]1C(=O)NC1(C#N)CC1)C3 |
| 2.5 | 80 | > 2900 | > 4000 | 2 |  | 400 (≈ 166 µg/mL) | 34 | Not Active |  | N#Cc1cccc2c3c([nH]c12)CCN(C(=O)[C@@H]1CCCC[C@H]1C(=O)NC1(C#N)CC1)C3 |
| 3 | 89 | > 2900 | > 4000 | 4 |  | 540 (≈ 221 µg/mL) | 36 | Not Active |  | N#CC1(NC(=O)[C@@H]2CCCC[C@H]2C(=O)N2CCc3[nH]c4cc(F)ccc4c3C2)CC1 |
| 4 | 53 | > 2900 | > 4000 | 2 |  | 120 (≈ 56.9 µg/mL) | 19 | Not Active |  | N#CC1(NC(=O)[C@@H]2CCCC[C@H]2C(=O)N2CCc3[nH]c4c(OC(F)(F)F)cccc4c3C2)CC1 |
|  | 164 | > 2900 |  | 4 |  |  | 43 | Not Active |  | N#CC1(NC(=O)[C@@H]2CCCC[C@H]2C(=O)N2CCc3[nH]c4c(Br)cccc4c3C2)CC1 |
|  |  | > 2900 | > 4000 |  |  | 193 (≈ 90.4 µg/mL) | 14 | Not Active | 3.5 | CS(=O)(=O)c1ccc2[nH]c3c(c2c1)CN(C(=O)[C@@H]1CCCC[C@H]1C(=O)NC1(C#N)CC1)CC3 |
| 3.7 | > 350 | > 2900 | > 4000 |  |  | 130 (≈ 55.2 µg/mL) | 87 | Not Active |  | N#CC1(NC(=O)[C@@H]2CCCC[C@H]2C(=O)N2CCc3[nH]c4ccc(Cl)cc4c3C2)CC1 |
| 1.5 | 7.2 | > 2900 | > 4000 | 34 |  | 902 (≈ 423 µg/mL) | < 2 | Not Active |  | CS(=O)(=O)c1ccc2c3c([nH]c2c1)CCN(C(=O)[C@@H]1CCCC[C@H]1C(=O)NC1(C#N)CC1)C3 |
| 3.2 | 322 | > 2900 | > 4000 | 10 |  | 128 (≈ 52.3 µg/mL) | 57 | Not Active |  | N#CC1(NC(=O)[C@@H]2CCCC[C@H]2C(=O)N2CCc3[nH]c4cccc(F)c4c3C2)CC1 |
| 3 | 311 | > 2900 | > 4000 | < 1 |  | 470 (≈ 192 µg/mL) | 55 | Not Active |  | N#CC1(NC(=O)[C@@H]2CCCC[C@H]2C(=O)N2CCc3[nH]c4c(F)cccc4c3C2)CC1 |
| 2.4 |  | > 2900 | > 4000 |  |  | 822 (≈ 346 µg/mL) | 29 | Not Active | 20 | COc1ccc2[nH]c3c(c2c1)CN(C(=O)[C@@H]1CCCC[C@H]1C(=O)NC1(C#N)CC1)CC3 |
| 3.1 | 62 | > 2900 | > 4000 | < 1 |  | 300 (≈ 130 µg/mL) | 13 | Not Active |  | CCOc1cccc2c3c([nH]c12)CCN(C(=O)[C@@H]1CCCC[C@H]1C(=O)NC1(C#N)CC1)C3 |
| 1.7 | 23 | > 2900 | > 4000 | 17 |  | 1600 (≈ 750 µg/mL) | 4 | Not Active |  | CS(=O)(=O)c1cccc2c3c([nH]c12)CCN(C(=O)[C@@H]1CCCC[C@H]1C(=O)NC1(C#N)CC1)C3 |
|  | 226 | > 2900 |  | 2 |  |  | 46 | Not Active |  | N#CC1(NC(=O)[C@@H]2CCCC[C@H]2C(=O)N2CCc3[nH]c4c(Cl)cccc4c3C2)CC1 |
| 3.8 | 116 | > 2900 | > 4000 | 5 |  | 150 (≈ 68.8 µg/mL) | 26 | Not Active |  | N#CC1(NC(=O)[C@@H]2CCCC[C@H]2C(=O)N2CCc3[nH]c4c(C(F)(F)F)cccc4c3C2)CC1 |

Further lines, the compound ahead of its results:

| Compound | logD [1] | microsomal CLint [2] [µL/min/mg] | IC50 (Cathepsin B) [nM] | IC50 (Cathepsin S) [nM] | IC50 (Cathepsin K) [nM] | IC50 (Procathepsin L; read-out: IC50) [nM] | solubility [3] [µM] | microsomal CLint [4] [µL/min/mg] | IC50 (Procathepsin L) | hepatocyte CLint [5] [µL/min/1e6 cells] |
| --- | --- | --- | --- | --- | --- | --- | --- | --- | --- | --- |
| N#CCNC(=O)[C@@H]1CCCC[C@H]1C(=O)N1CCN(c2ccccc2)CC1 | 1.8 | 115 | 455 | 1030 | 7 | > 100000 | 640 (≈ 227 µg/mL) | 7.7 |  |  |
| C[C@@H](C#N)NC(=O)[C@@H]1CCCC[C@H]1C(=O)N1CCc2[nH]c3ccc(F)cc3c2C1 | 3.5 |  | 73500 | > 70000 | 17.3 | > 40000 |  |  |  |  |
| CC(C)(C)[C@@H](C#N)NC(=O)[C@@H]1CCCC[C@H]1C(=O)N1CCc2[nH]c3ccc(F)cc3c2C1 | > 4.1 | 195 | 31200 | > 100000 | 785 | > 100000 | 74 (≈ 32.5 µg/mL) | 99 |  |  |
| N#CCNC(=O)[C@@H]1CCCC[C@H]1C(=O)N1CC=CCC1 |  | 41 |  |  | 18 | > 100000 |  | 4.5 |  |  |
| N#CCNC(=O)[C@@H]1CCCC[C@H]1C(=O)N1CCc2[nH]c3ccc(F)cc3c2C1 |  | > 250 | 1420 |  | < 1 | > 40000 |  | 18 |  |  |
| Cn1c2c(c3c(F)c(F)ccc31)CN(C(=O)[C@@H]1CCCC[C@H]1C(=O)NC1(C#N)CC1)CC2 | 2.8 | > 350 | > 2900 | > 4000 | 3 |  | 300 (≈ 132 µg/mL) | 170 | Not Active |  |
| N#CCNC(=O)[C@@H]1CCCC[C@H]1C(=O)N1CCc2ccccc2C1 |  | 145 | 712 |  | 2 | 3110 |  | 23 |  |  |
| N#CC(NC(=O)[C@@H]1CCCC[C@H]1C(=O)N1CCN(c2ccc(F)cc2)CC1)c1ccccc1 (some centres undefined) |  |  |  | 258 | 3 |  |  |  |  |  |
| COc1ccccc1C(C#N)NC(=O)[C@@H]1CCCC[C@H]1C(=O)N1CCN(Cc2ccc(F)cc2)CC1 (some centres undefined) |  |  |  | 76 | 1 |  |  |  |  |  |
| C[C@H](C#N)NC(=O)[C@@H]1CCCC[C@H]1C(=O)N1CCc2[nH]c3ccc(F)cc3c2C1 | 3.1 | > 250 | 44900 | > 100000 | 16.2 | > 100000 | 460 (≈ 182 µg/mL) | 12 |  |  |
| CC(C)(F)C[C@H](N[C@@H](c1ccc(-c2ccc(S(C)(=O)=O)cc2)cc1)C(F)(F)F)C(=O)NC1(C#N)CC1 [ODANACATIB] |  |  |  | 183 | < 1 |  |  |  |  |  |
| N#CCNC(=O)[C@@H]1CCCC[C@H]1C(=O)N1CCCCC1 | 0.9 | 12 | 8750 | 2110 | 73 | > 100000 | > 4900 | < 2 |  |  |
